# Results: paper PMC4981245 (ACS chemical biology, 2016)
# “Also recorded” adds a separate entry of the source. Where two headings read alike, the source gives them in different places.
# Legend:
# mGlu5 [1] = target: T1, mGlu5 (Rattus norvegicus, UniProt P31424); experiment: [3H]mPEPy inhibition binding, membranes from HEK293A-mGlu5-low; details: for displacement of [3H]mPEPy binding, incubation time 4 h: equilibration time extended to 4 h
# In short: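 HEK293A-mGlu5-low membranes with ~2 nM [3H]mPEPy and test compound (0.3 nM–30 μM) in Ca2+ assay buffer, RT, 1 h initially, extended to 4 h. […] Filtration on GF/B, ice-cold 0.9% NaCl/50 mM Tris pH 7.4 washes, scintillation counting.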
# mGlu5 [2] = target: T1, mGlu5; format: cell-based; details: for EC80 glutamate inhibition hill slope: HEK293A-mGlu5-low
# mGlu5 [3] = target: T1, mGlu5; format: binding; details: for [3H]mPEPy binding after pretreatment, three (5 min) washes: 1 μM pretreatment
# In short: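 Whole HEK293A-mGlu5-low cells plated at ~200 000 cells/well on poly-D-lysine. Test compound (1 μM) applied 10 min at RT, with or without UV. Washed either 3 × 5 min or 5 × 1 h at RT in Ca2+ assay buffer. Then ~2 nM [3H]mPEPy for 1 h at RT, ice-cold 0.9% NaCl washes, 0.2 M NaOH lysis overnight, liquid scintillation counting.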
# mGlu5 [4] = target: T1, mGlu5; experiment: Agonist Ca2+ mobilization after acute NAM exposure and extensive washes; format: cell-based; details: for ΔEmax: change after azido-alkyne 8 (1uM)
# mGlu5 [5] = target: T1, mGlu5; experiment: Agonist activity in mGlu5 intracellular Ca2+ mobilization; format: cell-based; details: absence of glutamate
# mGlu5 [6] = target: T1, mGlu5; experiment: Modulation of glutamate concentration-response curves for Ca2+ mobilization; format: cell-based
# T1 sequence (P31424 21-1203): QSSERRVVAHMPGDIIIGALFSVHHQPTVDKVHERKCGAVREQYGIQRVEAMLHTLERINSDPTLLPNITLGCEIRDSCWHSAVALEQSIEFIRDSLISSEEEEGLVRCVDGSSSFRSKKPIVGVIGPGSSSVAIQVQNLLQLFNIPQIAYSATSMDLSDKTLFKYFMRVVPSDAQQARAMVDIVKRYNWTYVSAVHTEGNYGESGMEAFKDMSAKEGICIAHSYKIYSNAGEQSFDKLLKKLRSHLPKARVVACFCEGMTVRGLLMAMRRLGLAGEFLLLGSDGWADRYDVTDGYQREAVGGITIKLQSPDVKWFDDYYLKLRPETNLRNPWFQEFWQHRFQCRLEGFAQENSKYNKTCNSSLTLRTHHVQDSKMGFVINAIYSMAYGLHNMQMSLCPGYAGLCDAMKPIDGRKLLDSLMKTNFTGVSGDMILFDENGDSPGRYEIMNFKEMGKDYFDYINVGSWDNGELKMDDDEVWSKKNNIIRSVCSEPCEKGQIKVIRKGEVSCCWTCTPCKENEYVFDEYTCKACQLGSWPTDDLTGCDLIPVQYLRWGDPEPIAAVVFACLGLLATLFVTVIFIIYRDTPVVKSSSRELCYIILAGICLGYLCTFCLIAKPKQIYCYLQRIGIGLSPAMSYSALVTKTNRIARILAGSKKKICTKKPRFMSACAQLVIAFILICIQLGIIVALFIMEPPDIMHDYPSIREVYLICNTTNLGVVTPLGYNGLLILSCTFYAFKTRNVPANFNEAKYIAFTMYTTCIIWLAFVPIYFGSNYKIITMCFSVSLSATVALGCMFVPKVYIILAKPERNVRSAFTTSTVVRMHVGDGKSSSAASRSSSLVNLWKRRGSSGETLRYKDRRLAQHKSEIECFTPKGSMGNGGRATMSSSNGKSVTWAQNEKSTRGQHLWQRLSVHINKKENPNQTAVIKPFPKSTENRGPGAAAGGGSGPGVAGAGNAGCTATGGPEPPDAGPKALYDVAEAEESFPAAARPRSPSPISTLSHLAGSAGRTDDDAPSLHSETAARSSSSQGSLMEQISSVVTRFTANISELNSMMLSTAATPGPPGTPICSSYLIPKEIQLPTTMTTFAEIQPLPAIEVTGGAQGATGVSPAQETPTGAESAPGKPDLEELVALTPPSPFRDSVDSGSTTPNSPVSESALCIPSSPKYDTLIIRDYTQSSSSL
smiles,measurement,setting,value
"Cc1cccc(C#Cc2ccccc2)n1 [6 (MPEP), MPEP, reference compound]","displacement of [3H]mPEPy binding, incubation time 4 h",mGlu5 [1],no effect
same,EC80 glutamate inhibition hill slope,mGlu5 [2],−1.53 ± 0.18
same,EC80 glutamate inhibition pKB,mGlu5 [2]; operational model of allosterism applied to EC80 glutamate inhibition curves,7.97 ± 0.16
same,"[3H]mPEPy binding after pretreatment, three (5 min) washes",mGlu5 [3],reduced [^3H]mPEPy binding to a similar extent
same,inhibition of mGlu5 photoaffinity labeling of the clickable photoprobes,purified mGlu5; saturating concentration (10 μM),did not inhibit
same,effect of pre-exposure on potency or maximal response to glutamate or VU0424465,mGlu5 [4]; 10 min exposure followed by five extended washes,no effect
C[C@@H](NC(=O)c1ccc(C#Cc2cccc(F)c2)cn1)C(C)(C)O [VU0424465],pEC50 (untreated),"mGlu5 [4]; HEK293A-mGlu5-low, untreated",6.60 ± 0.18
same,ΔEmax,mGlu5 [4],−18.3 ± 10.8 percentage of the maximum response to glutamate
same,pKA,"mGlu5 [4]; equilibrium dissociation constant of the agonist, receptor depletion with azido-alkyne 8 (1uM)",6.17 ± 0.25
same,pEC50 (treated),mGlu5 [4]; treated with azido-alkyne 8 (1uM),6.11 ± 0.23
COc1cc(O)c(C(=O)c2ccccc2)cc1S(=O)(=O)O [compound 4],Ki,mGlu5 [1],25.1 nM
same,"displacement of [3H]mPEPy binding, incubation time 4 h",mGlu5 [1],complete displacement; also recorded: fully displaced
same,displacement of [3H]mPEPy binding,mGlu5 [1]; initial assay conditions,incomplete displacement
same,fold higher mGlu5 binding affinity relative to lead NAM 2,mGlu5 [1]; radioligand inhibition binding,2 fold
same,intrinsic agonist activity at mGlu5,mGlu5 [5],No evidence of agonist activity; also recorded: no intrinsic agonist activity
same,IC50,mGlu5 [2],647 nM
same,Kb,mGlu5 [2],891 nM
same,fold less potent than lead NAM 2 at inhibiting EC80 glutamate response,mGlu5 [2],~ 5 fold
same,EC80 glutamate inhibition hill slope,mGlu5 [2],−0.91 ± 0.23
same,fold increase of affinity estimate with 30 min versus 1 min preincubation,mGlu5 [6],~ 10 fold
same,effect on glutamate maximal functional response,mGlu5 [6]; 1 min pre-exposure,complete inhibition
same,Kb,"mGlu5 [6]; affinity estimate pKB, 30 min preincubation, photoprobe preincubation 30 min",36.3 nM
same,affinity estimate (pKB) fold difference to benzyl ether derivative 3,"mGlu5 [6]; allosteric interaction assay, 1 min",≤ 5 fold
same,"[3H]mPEPy binding after pretreatment, three (5 min) washes",mGlu5 [3],significantly reduced
same,[3H]mPEPy binding after extensive wash protocol (five 1 h washes),mGlu5 [3]; absence of UV irradiation,concentration-dependently inhibited
same,Cy5.5 in-gel fluorescence of mGlu5 dimer band,"purified mGlu5; absence of a competitor, versus vehicle",significantly increase
N[C@@H](CCC(=O)O)C(=O)O [glutamate],ΔEmax,mGlu5 [4],−46.3 ± 18.3 percentage of the maximum response to glutamate
